Data reported in ChEMBL document CHEMBL1146375, “Synthetic studies on novel benzimidazolopeptides with antimicrobial, cytotoxic and anthelmintic potential” (2007).
≈ marks a conversion by molar mass, not a printed value.

Test system: Bacillus subtilis
Experiment: Antibacterial activity against Bacillus subtilis NCIM 2063 after 18 hrs by disc diffusion method
Type: functional
Conditions: not given
Summary of the method: (§1)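 Modified Kirby-Bauer disc diffusion. Plates inoculated with spore suspension (about 6 × 10⁴ spores mL^-1). Sterile 6 mm paper discs carried test samples at 10 mg mL^-1; ciprofloxacin disc as reference, DMF disc as negative control. Plates held 18 h at 37 °C. Inhibition zone diameters (mm) averaged over triplicate sets.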

| Compound | inhibition zone (IZ) |
| --- | --- |
| O=C(O)c1cn(C2CC2)c2cc(N3CCNCC3)c(F)cc2c1=O [CIPROFLOXACIN] | 20 mm |

Test system: Staphylococcus aureus
Experiment: Antibacterial activity against Staphylococcus aureus NCIM 2079 after 18 hrs by disc diffusion method
Type: functional
Conditions: not given
Summary of the method: as §1

| Compound | inhibition zone (IZ) |
| --- | --- |
| O=C(O)c1cn(C2CC2)c2cc(N3CCNCC3)c(F)cc2c1=O [CIPROFLOXACIN] | 20 mm |

Test system: Pseudomonas aeruginosa
Experiment: Antibacterial activity against Pseudomonas aeruginosa NCIM 2034 after 18 hrs by disc diffusion method
Type: functional
Conditions: not given
Summary of the method: as §1

| Compound | inhibition zone (IZ) |
| --- | --- |
| O=C(O)c1cn(C2CC2)c2cc(N3CCNCC3)c(F)cc2c1=O [CIPROFLOXACIN] | 25 mm |

Test system: Candida albicans
Experiment: Antifungal activity against Candida albicans MUCC 29 after 48 hrs by disc diffusion method
Type: functional
Conditions: not given
Summary of the method: (§2)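 Agar well diffusion on plates inoculated with spore suspension in normal saline from cultures on Sabouraud's broth. Wells punched and loaded with test samples or griseofulvin at 10 mg mL^-1, with DMSO as negative control. Incubated 48 h at 37 °C.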

| Compound | inhibition zone (IZ) |
| --- | --- |
| COC1=CC(=O)C[C@@H](C)[C@]12Oc1c(Cl)c(OC)cc(OC)c1C2=O [GRISEOFULVIN] | 20 mm |

Test system: Microsporum audouinii
Experiment: Antifungal activity against Microsporum audouinii MUCC 545 after 48 hrs by disc diffusion method
Type: functional
Conditions: not given
Summary of the method: as §2

| Compound | inhibition zone (IZ) |
| --- | --- |
| COC1=CC(=O)C[C@@H](C)[C@]12Oc1c(Cl)c(OC)cc(OC)c1C2=O [GRISEOFULVIN] | 17 mm |

Test system: Trichophyton benhamiae
Experiment: Antifungal activity against Trichophyton mentagrophytes MUCC 665 after 48 hrs by disc diffusion method
Type: functional, Arthroderma benhamiae
Conditions: not given
Summary of the method: as §2

| Compound | inhibition zone (IZ) |
| --- | --- |
| COC1=CC(=O)C[C@@H](C)[C@]12Oc1c(Cl)c(OC)cc(OC)c1C2=O [GRISEOFULVIN] | 20 mm |

Test system: Aspergillus niger
Experiment: Antifungal activity against Aspergillus niger MUCC 177 after 48 hrs by disc diffusion method
Type: functional
Conditions: not given
Summary of the method: as §2

| Compound | inhibition zone (IZ) |
| --- | --- |
| COC1=CC(=O)C[C@@H](C)[C@]12Oc1c(Cl)c(OC)cc(OC)c1C2=O [GRISEOFULVIN] | 18 mm |

Test system: Bacillus subtilis
Experiment: Antibacterial activity against Bacillus subtilis NCIM 2063 after 18 hrs by tube dilution method
Type: functional
Conditions: NCIM 2063, 18 h
Summary of the method: (§3)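 Tube dilution MIC. Stock diluted in sterile broth to seven concentrations from 200 to 3.1 […]. Each tube inoculated with one loopful of test bacterium and incubated 18 h at 37 °C. MIC read from presence or absence of growth.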

| Compound | MIC |
| --- | --- |
| O=C(O)c1cn(C2CC2)c2cc(N3CCNCC3)c(F)cc2c1=O [CIPROFLOXACIN] | 6 µg/mL (≈ 18.1 µM) |

Test system: Staphylococcus aureus
Experiment: Antibacterial activity against Staphylococcus aureus NCIM 2079 after 18 hrs by tube dilution method
Type: functional
Conditions: NCIM 2079, 18 h
Summary of the method: as §3

| Compound | MIC |
| --- | --- |
| O=C(O)c1cn(C2CC2)c2cc(N3CCNCC3)c(F)cc2c1=O [CIPROFLOXACIN] | 12.5 µg/mL (≈ 37.7 µM) |

Test system: Pseudomonas aeruginosa
Experiment: Antibacterial activity against Pseudomonas aeruginosa NCIM 2034 after 18 hrs by tube dilution method
Type: functional
Conditions: NCIM 2034, 18 h
Summary of the method: as §3

| Compound | MIC |
| --- | --- |
| O=C(O)c1cn(C2CC2)c2cc(N3CCNCC3)c(F)cc2c1=O [CIPROFLOXACIN] | 6 µg/mL (≈ 18.1 µM) |

Test system: Escherichia coli
Experiment: Antibacterial activity against Escherichia coli NCIM 2065 after 18 hrs by tube dilution method
Type: functional
Conditions: NCIM 2065, 18 h

| Compound | MIC |
| --- | --- |
| O=C(O)c1cn(C2CC2)c2cc(N3CCNCC3)c(F)cc2c1=O [CIPROFLOXACIN] | 12.5 µg/mL (≈ 37.7 µM) |

Test system: Candida albicans
Experiment: Antifungal activity against Candida albicans MUCC 29 after 48 hrs by tube dilution method
Type: functional
Conditions: not given
Summary of the method: (§4)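 Tube dilution MIC as for bacteria (seven concentrations, 200–3.1 […]), with DMSO in place of DMF. Tubes inoculated with fungal culture and incubated 48 h at 37 °C. MIC read from presence or absence of growth.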

| Compound | MIC |
| --- | --- |
| COC1=CC(=O)C[C@@H](C)[C@]12Oc1c(Cl)c(OC)cc(OC)c1C2=O [GRISEOFULVIN] | 6 µg/mL (≈ 17 µM) |

Test system: Microsporum audouinii
Experiment: Antifungal activity against Microsporum audouinii MUCC 545 after 48 hrs by tube dilution method
Type: functional
Conditions: not given
Summary of the method: as §4

| Compound | MIC |
| --- | --- |
| COC1=CC(=O)C[C@@H](C)[C@]12Oc1c(Cl)c(OC)cc(OC)c1C2=O [GRISEOFULVIN] | 6 µg/mL (≈ 17 µM) |

Test system: Trichophyton benhamiae
Experiment: Antifungal activity against Trichophyton mentagrophytes MUCC 665 after 48 hrs by tube dilution method
Type: functional, Arthroderma benhamiae
Conditions: not given
Summary of the method: as §4

| Compound | MIC |
| --- | --- |
| COC1=CC(=O)C[C@@H](C)[C@]12Oc1c(Cl)c(OC)cc(OC)c1C2=O [GRISEOFULVIN] | 6 µg/mL (≈ 17 µM) |

Test system: Eudrilus
Experiment: Anthelmintic activity against Eudrilus sp. assessed as mean paralyzing time
Type: functional
Conditions: not given
Summary of the method: (§5)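 Earthworms exposed to test suspensions at 2 mg mL^-1 (0.2% w/v), made by triturating compound with Tween 80 (0.5%) and distilled water, then mechanically stirred 30 min. Mebendazole suspension prepared alike as reference. Paralysis and death times recorded; death confirmed by no movement in 50 °C water. Means from triplicate sets.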

| Compound | Time |
| --- | --- |
| COC(=O)Nc1nc2cc(C(=O)c3ccccc3)ccc2[nH]1 [MEBENDAZOLE] | 13.54 min |

Test system: Eudrilus
Experiment: Anthelmintic activity against Eudrilus sp. assessed as mean death time
Type: functional
Conditions: not given
Summary of the method: (§6)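 Earthworms exposed to test suspensions at 2 mg mL−1, prepared by triturating compound with Tween 80 (0.5%) and distilled water, stirring 30 min, then diluting to 0.2% w/v. Mebendazole suspension was made the same way. Death was confirmed by moving worms into 50 °C warm water and looking for movement. Mean death time (min) taken from triplicate sets.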

| Compound | Time |
| --- | --- |
| COC(=O)Nc1nc2cc(C(=O)c3ccccc3)ccc2[nH]1 [MEBENDAZOLE] | 24.05 min |

Test system: not listed separately
Experiment: Anthelmintic activity against Megascoplex konkanensis ICARBC 211 assessed as mean paralyzing time
Type: functional
Conditions: not given
Summary of the method: as §5

| Compound | TIME |
| --- | --- |
| COC(=O)Nc1nc2cc(C(=O)c3ccccc3)ccc2[nH]1 [MEBENDAZOLE] | 0.231 h |

Test system: not listed separately
Experiment: Anthelmintic activity against Megascoplex konkanensis ICARBC 211 assessed as mean death time
Type: functional
Conditions: not given
Summary of the method: as §5

| Compound | TIME |
| --- | --- |
| COC(=O)Nc1nc2cc(C(=O)c3ccccc3)ccc2[nH]1 [MEBENDAZOLE] | 0.382 h |

Test system: Pontoscolex corethrurus
Experiment: Anthelmintic activity against Pontoscolex corethrurus ICARBC 408 assessed as mean paralyzing time
Type: functional
Conditions: not given
Summary of the method: as §5

| Compound | Time |
| --- | --- |
| COC(=O)Nc1nc2cc(C(=O)c3ccccc3)ccc2[nH]1 [MEBENDAZOLE] | 17.85 min |

Test system: Pontoscolex corethrurus
Experiment: Anthelmintic activity against Pontoscolex corethrurus ICARBC 408 assessed as mean death time
Type: functional
Conditions: not given
Summary of the method: as §6

| Compound | Time |
| --- | --- |
| COC(=O)Nc1nc2cc(C(=O)c3ccccc3)ccc2[nH]1 [MEBENDAZOLE] | 29.64 min |
